ChEMBL document CHEMBL4513216, “Probing the Open Global Health Chemical Diversity Library for Multistage-Active Starting Points for Next-Generation Antimalarials” (ACS Infect Dis, 2020)

Experiment: Toxicity liver stage against HepG2, at 10uM
Assay type: cell-based
Design: test concentration 10 uM, cell line HepG2-A16-CD81EGFP
Conditions: human, HepG2-A16-CD81EGFP cells; read-out: INHIBITION
In short: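 Uninfected HepG2-A16-CD81EGFP cells, 3 × 10^3 per well, 1536-well, plated on prespotted compound at 10 μM final, parasite-free screening media added to match infected plates; puromycin 10 μM positive, DMSO 0.5% negative; run in parallel with 48 h PbLuc assay at 37 °C, 5% CO2; viability by CellTiter-Glo luminescence, normalized to controls.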

O=c1[nH]c(-c2cccnc2)nc2c1CCN(S(=O)(=O)N1CCCC1)C2
cytotoxicity at 10 µM: 0.384%

OCc1c(Cl)ncn1-c1ccc(F)cc1
cytotoxicity at 10 µM: 6.61%

CN(C)C(=O)[C@H]1C[C@H]2CN(C(=O)NCC3CCCCC3)C[C@@H]1O2
cytotoxicity at 10 µM: -0.572%

CCCS(=O)(=O)CCN1CCOC(c2ccsc2)C1 (stereo unspecified)
cytotoxicity at 10 µM: -2.69%

CS(=O)(=O)N1C[C@H]2CNC[C@@]2(C(=O)NCCOc2ccccc2)C1
cytotoxicity at 10 µM: 2.1%

Cn1cc(CN2CCOC(CCNC(=O)c3ccsc3)C2)cn1 (stereo unspecified)
cytotoxicity at 10 µM: 2.72%

CCSCCC(C)N(C)C(=O)c1ccc(C)o1 (stereo unspecified)
cytotoxicity at 10 µM: -3.75%

O=C(Nc1cc(C(F)(F)F)c[nH]c1=O)C1CCCCN1 (stereo unspecified)
cytotoxicity at 10 µM: -0.924%

O=C(NC1CCC(C(=O)N2CCSCC2)CC1)N1CCOCC1 (stereo unspecified)
cytotoxicity at 10 µM: 13.1%

CCc1cc(NCc2ccccc2CN2CCCC2)n2ncnc2n1
cytotoxicity at 10 µM: 5.42%

O=C1CC2(CCN(S(=O)(=O)c3cccs3)C2)CN1c1ccccc1 (stereo unspecified)
cytotoxicity at 10 µM: 5.08%

CS(=O)(=O)N1CCc2c(cccc2NC(=O)CC(F)(F)F)C1
cytotoxicity at 10 µM: 5.06%

Cc1cc2nc(-c3ccccc3)cc(NCC3CCCOC3)n2n1 (stereo unspecified)
cytotoxicity at 10 µM: -3.54%

COc1ccc(CN2CC[C@H]3[C@H]2CCN3C(=O)c2cnn(C)c2)cc1
cytotoxicity at 10 µM: 7.9%

Cn1cc(CN2CCC3(CC2)CCN(C(=O)c2cscn2)C3)cn1
cytotoxicity at 10 µM: -2.45%

COCCN1CCOCC12CCN(c1cnccn1)CC2
cytotoxicity at 10 µM: -102%

O=C1CCC2(CCC(NCc3cccnc3)CC2)N1Cc1ccccc1 (stereo unspecified)
cytotoxicity at 10 µM: -2.04%

CC(C)c1nnc2n1CCN(C(=O)c1ccc3cc[nH]c3c1)C2
cytotoxicity at 10 µM: 4.02%

CSc1ncc(C(=O)N2CCN(c3ccccc3C)CC2C)cn1 (stereo unspecified)
cytotoxicity at 10 µM: 0.642%

CC(C)CN1CCc2[nH]cnc2C12CCN(C(=O)c1cnn(C)c1)CC2
cytotoxicity at 10 µM: -4.68%

N#Cc1ccc(F)c(CN2CCc3sccc3C2)c1
cytotoxicity at 10 µM: -3.09%

COc1ccc(CCC(C)Nc2cccc(SC)c2)cc1 (stereo unspecified)
cytotoxicity at 10 µM: -1.11%

OC(CN1CCC(c2ccn[nH]2)CC1)c1cccc(F)c1 (stereo unspecified)
cytotoxicity at 10 µM: -7.64%

CC(Cn1cncn1)NC(=O)Nc1ccc(F)cc1OCC1CC1 (stereo unspecified)
cytotoxicity at 10 µM: 4.34%

COc1ccccc1C(O)CNC(=O)NCc1cc[nH]n1 (stereo unspecified)
cytotoxicity at 10 µM: -8.81%

O=C(c1ccccn1)N1C[C@H]2CC[C@@H](C1)N(C(=O)CCC(F)(F)F)C2
cytotoxicity at 10 µM: 4.37%

CCc1ccc(CC)c(NCC(=O)N2CCCC(NC(C)=O)C2)c1 (stereo unspecified)
cytotoxicity at 10 µM: -5.87%

Cc1nc(CN2CCC(N(C)Cc3noc(C4CC4)n3)C2)oc1C (stereo unspecified)
cytotoxicity at 10 µM: -11.1%

O=C(c1ccnnc1)N1CCN2C[C@H](Oc3cccnc3)C[C@H]2C1
cytotoxicity at 10 µM: 1.43%

CN(CC(=O)N1CC(C)(C)[C@](O)(C2CC2)C1)Cc1ccncc1
cytotoxicity at 10 µM: -44.1%

CCOC(=O)Cc1csc(NC(=O)c2ccc(=O)[nH]n2)n1
cytotoxicity at 10 µM: -1.23%

CN(CC1(CO)CCCC1)[C@@H]1c2ccccc2C2(CCNCC2)[C@H]1O
cytotoxicity at 10 µM: 1.44%

Cc1cc(N2CCC(Cc3ccncc3)C2)ncn1 (stereo unspecified)
cytotoxicity at 10 µM: 0.328%

CC(C)CN1CCC2(C=C(C(=O)N(C)C)c3ccccc32)CC1
cytotoxicity at 10 µM: -97.4%

Cc1nc(C(C)C)sc1C(=O)NS(=O)(=O)c1ccc(C#N)cc1
cytotoxicity at 10 µM: -6.94%

CCN(CC)C(=O)[C@@H]1C[C@H](n2cc(-c3cccc(OC)c3)nn2)CN1
cytotoxicity at 10 µM: 12.4%

COc1cccc2c1CCN(C(=O)NCc1nnc3ccccn13)C2
cytotoxicity at 10 µM: 0.67%

c1ccc(-n2nc(CNC3CCc4ncnn4C3)c3c2CCC3)cc1 (stereo unspecified)
cytotoxicity at 10 µM: -12.9%

CNC(=O)c1cccc(CC2COCCN(Cc3ccc(C)o3)C2)n1 (stereo unspecified)
cytotoxicity at 10 µM: 0.166%

CC(C)(C)C(=O)N[C@H]1CC[C@H](Nc2nccc(-c3ccncc3)n2)C1
cytotoxicity at 10 µM: 5.05%

O=C1NCC(C(=O)Nc2ncc(Cc3cccc(F)c3)s2)N1 (stereo unspecified)
cytotoxicity at 10 µM: -2.45%

CN(Cc1cccc(C#N)c1)c1ncc(C(N)=O)cc1Cl
cytotoxicity at 10 µM: 1.33%

CNC(=O)N(Cc1c(F)cccc1F)C1CCCC1
cytotoxicity at 10 µM: 8.23%

COc1nn(C)c2c1CCCN(C(=O)c1ccc(C)c(F)c1)C2
cytotoxicity at 10 µM: 8.21%

Cc1ccc(CNC(=O)c2nc3c(o2)CN(C(=O)c2cccnc2)C3)o1
cytotoxicity at 10 µM: 0.109%

Cc1cc(=O)[nH]c(=O)n1COCCOCc1ccccc1
cytotoxicity at 10 µM: 3.36%

CC(=O)N1CCn2c(nnc2C2CCCCN2C(C)=O)C1 (stereo unspecified)
cytotoxicity at 10 µM: -28.1%

NC(=O)CN1CCCC1c1cncc(Oc2ccc(Cl)cc2)n1 (stereo unspecified)
cytotoxicity at 10 µM: -10.4%

CSCC(C)(O)CNC(=O)c1cccc(Cl)c1Cl (stereo unspecified)
cytotoxicity at 10 µM: 0.126%

O=C1CCc2cc(S(=O)(=O)NC(=O)c3ccc4c(c3)COC4)ccc2N1
cytotoxicity at 10 µM: 4.82%

c1csc(CN2CCC3(CC2)COCCN3CC2CC2)n1
cytotoxicity at 10 µM: 5.53%

CC(NC(=O)NCC1(O)CCC1)c1ccc(OCC2CC2)c(F)c1 (stereo unspecified)
cytotoxicity at 10 µM: -4.69%

COc1cc(C)cc(C(C(=O)O)N(C)Cc2ccncc2C)c1OC (stereo unspecified)
cytotoxicity at 10 µM: 0.231%

CC(C)c1nccc([C@@H]2C[C@@H]3CCN(Cc4ccoc4)C[C@H]3O2)n1
cytotoxicity at 10 µM: -7.47%

Nc1cc2c(nn1)CCN(C(=O)CCC1CCCCC1)C2
cytotoxicity at 10 µM: 6.5%

CC(=O)Nc1nc(-c2ccc(F)cc2)c[nH]1
cytotoxicity at 10 µM: 2.41%

CC(NC(=O)NCCCn1ccnc1)c1nncn1C (stereo unspecified)
cytotoxicity at 10 µM: 0.277%

COCCN1C[C@H](NC(=O)CCC(F)(F)F)[C@@H](C(C)C)C1
cytotoxicity at 10 µM: 5.25%

O=C(c1nc2c(o1)CN(CC1CC1)C2)N1CCCC1
cytotoxicity at 10 µM: -163%

CCSc1nnc(CCNC(=O)OC(C)(C)C)o1
cytotoxicity at 10 µM: -25.9%

c1cnnc(N2CCCC2CNc2nc3ccccc3o2)c1 (stereo unspecified)
cytotoxicity at 10 µM: -2.96%

COC1C[C@@H]2CN(C(=O)c3cc4ccc(F)cc4[nH]3)C[C@@H]2C1 (stereo partly specified)
cytotoxicity at 10 µM: 2.93%

Cc1cccc(NCc2ncc(C(C)(C)C)o2)c1
cytotoxicity at 10 µM: 24.3%

COc1cccc(C(=O)NC(C)CCN2CCOCC2)c1F (stereo unspecified)
cytotoxicity at 10 µM: -45.2%

O=C(NCCN1CCOCC1)NCc1ncc(-c2ccccc2)o1
cytotoxicity at 10 µM: 1.26%

CC(C)N(C)C(=O)CSCc1ccc(S(=O)(=O)N(C)C)o1
cytotoxicity at 10 µM: 19.1%

NC(=O)CN1CCC(C(=O)NCC(O)c2cccc(F)c2)CC1 (stereo unspecified)
cytotoxicity at 10 µM: 10.8%

COC1CCCOC12CCN(C(=O)c1ccc3[nH]nnc3c1)CC2 (stereo unspecified)
cytotoxicity at 10 µM: -3.97%

c1ccc(N2CCN(Cc3cnc(C4CCCCO4)nc3)CC2)cc1 (stereo unspecified)
cytotoxicity at 10 µM: 0.59%

CC(Oc1ccccc1C#N)C(=O)NC1CC1 (stereo unspecified)
cytotoxicity at 10 µM: 6.21%

Cc1nn(C)c(C)c1OCC(=O)NCC(O)c1ccco1 (stereo unspecified)
cytotoxicity at 10 µM: -4.71%

Cc1cc(-n2c(C)cn(CN(C)CC3CC3)c2=O)no1
cytotoxicity at 10 µM: -2.95%

COCCn1ccc2cc(C(=O)N3CCN(S(C)(=O)=O)CC3)ccc21
cytotoxicity at 10 µM: -6.63%

CC(C)c1nnc2n1CCN(CC(=O)N1CCc3sccc3C1)C2
cytotoxicity at 10 µM: -10.4%

CC(C)c1ccc(-n2cc(O)c(C(=O)O)n2)cc1
cytotoxicity at 10 µM: -42.4%

O=C(Nc1cn[nH]c1)c1ccc(O)nc1
cytotoxicity at 10 µM: -1.09%

CC(=O)N[C@@H]1CN(C(=O)c2cc3ccccc3[nH]2)C[C@H]1c1ccc(C)o1
cytotoxicity at 10 µM: -10.2%

NC(=O)c1cnn2c1NCC(CNCC1(c3ccccc3)CCC1)C2 (stereo unspecified)
cytotoxicity at 10 µM: -7.73%

Cc1n[nH]c(C)c1CC(=O)N1CC[C@@](C)(O)[C@@H](Cc2ccccc2)C1
cytotoxicity at 10 µM: 5.94%

C[C@H]1CN(C(=O)c2cscn2)C[C@@]12CCN(c1ccsc1)C2=O
cytotoxicity at 10 µM: -80.7%

Cc1[nH]c2ccccc2c1CCNc1ncnc2c1CCNCC2
cytotoxicity at 10 µM: -37.5%
